In ChEMBL document CHEMBL5154731, “Synthetic methodology-enabled discovery of a tunable indole template for COX-1 inhibition and anti-cancer activity” (Bioorg Med Chem, 2022):
pIC50: −log10 of the molar value. The source made the active and inactive calls. The rule behind the calls is not given here.

Legend:
[1] = Cytotoxicity against African green monkey Vero cells assessed as reduction in cell viability measured after 72 hrs by MTS assay; format: toxicity, cell-based; details: African green monkey (Chlorocebus sabaeus)
Method in brief: (§1)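 Cells seeded at 2000 to 4500/well on day 1. Next day, treated 72 h with drug at 2.5 to 500 μM from a 1% DMSO solution in medium (DMSO control), each in triplicate. All with 10% FBS. MTS reagent added for 2.5–3 h at 37 °C, absorbance at 490 nm; eight points averaged per concentration.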

[2] = molecular target: T1, Prostaglandin G/H synthase 1 (Ovis aries) (UniProt P05979); experiment: Inhibition of full-length ovine COX-1 at 5 uM using arachidonic acid as substrate preincubated for 5 mins followed by substrate addition and measured after 2 mins by colorimetry relative to control; details: time 7.0 min
T1 sequence (whole entry): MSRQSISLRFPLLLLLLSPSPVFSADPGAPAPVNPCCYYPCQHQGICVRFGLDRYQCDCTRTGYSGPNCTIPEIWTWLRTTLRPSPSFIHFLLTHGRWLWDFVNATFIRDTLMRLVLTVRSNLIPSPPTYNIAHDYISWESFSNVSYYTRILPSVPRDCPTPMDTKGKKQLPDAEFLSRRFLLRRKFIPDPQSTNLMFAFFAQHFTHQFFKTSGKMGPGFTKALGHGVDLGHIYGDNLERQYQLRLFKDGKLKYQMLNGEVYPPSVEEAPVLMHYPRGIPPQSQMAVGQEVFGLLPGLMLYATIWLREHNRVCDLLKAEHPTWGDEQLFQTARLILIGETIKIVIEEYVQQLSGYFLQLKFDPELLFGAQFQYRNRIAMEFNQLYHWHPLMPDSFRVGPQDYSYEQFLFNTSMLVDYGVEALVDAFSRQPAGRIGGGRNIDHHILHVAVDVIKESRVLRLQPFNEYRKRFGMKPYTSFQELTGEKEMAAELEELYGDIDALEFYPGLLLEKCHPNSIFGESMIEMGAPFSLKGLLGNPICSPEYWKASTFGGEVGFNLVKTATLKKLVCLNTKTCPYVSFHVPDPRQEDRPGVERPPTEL

HepG2 [3] = experiment: Cytotoxicity against human HepG2 cells assessed as reduction in cell viability measured after 72 hrs by MTS assay; format: functional, cell-based; details: HepG2, 72 h; method in brief: as §1
HeLa = experiment: Cytotoxicity against human HeLa cells assessed as reduction in cell viability measured after 72 hrs by MTS assay; format: functional, cell-based; method in brief: as §1
A549 = experiment: Cytotoxicity against human A549 cells assessed as reduction in cell viability measured after 72 hrs by MTS assay; format: functional, cell-based; details: A549, 72 h; method in brief: as §1
MDA-MB-231 = experiment: Cytotoxicity against human MDA-MB-231 cells assessed as reduction in cell viability measured after 72 hrs by MTS assay; format: functional, cell-based; details: MDA-MB-231, 72 h; method in brief: as §1
MCF7 = experiment: Cytotoxicity against human MCF7 cells assessed as reduction in cell viability measured after 72 hrs by MTS assay; format: functional, cell-based; details: MCF7, 72 h; method in brief: as §1
[4] = molecular target: T2, Prostaglandin G/H synthase 1 (Ovis aries, UniProt P05979); experiment: Inhibition of full-length ovine COX-1 using arachidonic acid as substrate preincubated for 5 mins followed by substrate addition and measured after 2 mins by colorimetry
T2 sequence (P05979 whole entry): T1 sequence (whole entry)

DU-145 = experiment: Cytotoxicity against human DU-145 cells assessed as reduction in cell viability measured after 72 hrs by MTS assay; format: functional, cell-based; details: DU-145, 72 h; method in brief: as §1
LNCaP = experiment: Cytotoxicity against human LNCaP cells over expressing androgen receptor F876L mutant assessed as reduction in cell viability measured after 72 hrs by MTS assay; format: functional, cell-based; method in brief: as §1
[5] = molecular target: T1, Prostaglandin G/H synthase 1 (Ovis aries); experiment: Inhibition of full-length ovine COX-1 at 50 uM using arachidonic acid as substrate preincubated for 5 mins followed by substrate addition and measured after 2 mins by colorimetry relative to control; details: time 7.0 min
HepG2 [6] = experiment: Induction of apoptosis in human HepG2 cells assessed as increase in ratio of Bax/Bcl-2 expression at 75 uM measured after 20 hrs by Western blot analysis; format: functional, cell-based
Method in brief: (§2)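 Hep-G2 (1 × 10^6/well) plated 48 h before treatment, then exposed 20 h to 0.1% DMSO solutions of compound (DMSO control). Cells washed in PBS and lysed in RIPA; 20–40 μg protein run on 4–20% gel at 150 V for 65 min, transferred to PVDF, blocked in 5% BSA. Probed overnight for cleaved and pro-caspase, Bcl-xL, Bcl-2, Bax and actin, then IRDye secondaries 1 h, with fluorescence quantification.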

HepG2 [7] = experiment: Induction of apoptosis in human HepG2 cells assessed as up regulation of Bax expression at 75 uM measured after 20 hrs by Western blot analysis; format: functional, cell-based; method in brief: as §2
HepG2 [8] = experiment: Cell cycle arrest in human HepG2 cells assessed as increase in cell accumulation at G1/G0 phase at 100 uM measured after 24 to 48 hrs by propidium iodide staining based FACS analysis; format: functional; details: time 24-48 hrs
Method in brief: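 Hep-G2 grown to 70% confluence in 10-cm dishes, treated in 0.1% DMSO medium for 24 or 48 h (0.1% DMSO control). Floating and trypsinized cells pooled, washed in PBS, fixed overnight at –20 °C in 70% ethanol, then 200 μg/mL RNase A for 30 min and 100 μg/mL propidium iodide for 30 min at room temperature. DNA content read by flow cytometry; two independent experiments in duplicate.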

HepG2 [9] = experiment: Induction of apoptosis in human HepG2 cells assessed as increase in cleaved caspase-3 level at 75 uM measured after 20 hrs by Western blot analysis; format: functional, cell-based; method in brief: as §2
HepG2 [10] = experiment: Down regulation of AR expression in human HepG2 cells at 75 uM measured after 20 hrs by Western blot analysis; format: functional, cell-based
HepG2 [11] = experiment: Induction of apoptosis in human HepG2 cells assessed as decrease in Bcl-2 expression at 75 uM measured after 20 hrs by Western blot analysis; format: functional, cell-based; method in brief: as §2
HepG2 [12] = experiment: Induction of apoptosis in human HepG2 cells assessed as down regulation of Bcl-xl expression at 75 uM measured after 20 hrs by Western blot analysis; format: functional, cell-based; method in brief: as §2
Vero = experiment: Cytotoxicity against African green monkey Vero cells assessed as reduction in cell viability at 2.5 to 500 uM measured after 72 hrs by MTS assay; format: toxicity, cell-based; details: chlorocebus sabaeus, dose 2.5-500 µM; method in brief: as §1

Structure (SMILES) | IC50 at 72 h [1] [µM] | inhibition [2] [%] | pIC50 (HepG2 [3]) | pIC50 (HeLa) | pIC50 (A549) | pIC50 (MDA-MB-231) | pIC50 (MCF7) | pIC50 (DU-145) | pIC50 (LNCaP) | inhibition [5] [%] | Activity (Vero) | also measured
COc1ccc2c(CO)cn(C)c2c1C(=O)NCC(F)(F)F | 229 | < 20 | 4.24 | 3.96 | 3.79 | 3.60 | 3.56 | 3.84 | 4.00 | < 20 |  | pIC50 [4]: 4.07
Cc1ccc(-c2cc(C(F)(F)F)nn2-c2ccc(S(N)(=O)=O)cc2)cc1 [CELECOXIB] | 60.6 |  | 4.24 | 4.24 | 4.24 | 4.16 | 4.19 | 4.23 | 4.79 |  |  | Activity (HepG2 [6]): Active; Activity (HepG2 [7]): Active; Activity (HepG2 [8]): Active; Activity (HepG2 [9]): Active; Activity (HepG2 [10]): Active; Activity (HepG2 [11]): Active; Activity (HepG2 [12]): Active
COc1ccc2c(Cc3cn(C)c4c(C(=O)OCC(F)(F)F)c(OC)ccc34)cn(C)c2c1C(=O)OCC(F)(F)F |  | < 20 |  |  |  |  |  |  |  | 22.9 | Non-Toxic | 
COc1ccc2c(C(=O)O)cn(C)c2c1C(=O)OCC(F)(F)F |  |  |  |  |  |  |  |  |  |  | Non-Toxic | 
COc1ccc2c(Cc3cn(C)c4c(C(=O)NCC(F)(F)F)c(OC)ccc34)cn(C)c2c1C(=O)NCC(F)(F)F |  | < 20 |  |  |  |  |  |  |  | < 20 | Non-Toxic | 
